We go through one compound from ChEMBL document CHEMBL3576866, “Discovery of a Cyclic Boronic Acid β-Lactamase Inhibitor (RPX7009) with Utility vs Class A Serine Carbapenemases” (J Med Chem, 2015).

For data set [1], the target named is T1, Class A carbapenemase (Enterobacter cloacae) (UniProt A7WP95).
T1 sequence (whole entry): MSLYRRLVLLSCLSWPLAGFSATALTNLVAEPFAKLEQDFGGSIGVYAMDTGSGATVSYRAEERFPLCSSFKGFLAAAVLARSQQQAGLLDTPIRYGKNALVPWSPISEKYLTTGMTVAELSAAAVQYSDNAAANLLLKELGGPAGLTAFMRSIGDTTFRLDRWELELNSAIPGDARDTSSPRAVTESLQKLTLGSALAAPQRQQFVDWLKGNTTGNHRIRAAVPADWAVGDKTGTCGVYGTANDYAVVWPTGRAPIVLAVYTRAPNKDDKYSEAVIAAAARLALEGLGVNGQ
The data set can be described thus: Inhibition of Enterobacter cloacae ECL1058 KPC-3 assessed as ertapenem MIC at 4 ug/ml by broth microdilution method. (Dilution methods test growth across graded concentrations, often in twofold steps.)

For data set [2], the system named is Klebsiella pneumoniae. Description: Inhibition of Klebsiella pneumoniae KP1087 CTX-M-15 assessed as imipenem MIC at 4 ug/ml by broth microdilution method.
The test system of data set [3] is Klebsiella pneumoniae. Description: Inhibition of Klebsiella pneumoniae KP1008 KPC-2 assessed as biapenem MIC at 4 ug/ml by broth microdilution method. A digest of the protocol: (§1)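 CLSI broth microdilution (M07-A9, 2012) MIC of the carbapenem against clinical serine carbapenemase-producing strain, tested alone and with the inhibitor held at a fixed 4 μg/mL.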

In data set [4] the test system is Enterobacter cloacae. Description: Inhibition of Enterobacter cloacae EC1010 CMY-6 assessed as cefepime MIC at 4 ug/ml by broth microdilution method. Put shortly:
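CLSI broth microdilution (M07-A9) against clinical strains expressing serine β-lactamases.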

A short description of data set [5]: Cmax in human at 1 g administered as 3 hrs of infusion. The class given is ADME, organism-based. More on the design: dose 1 g. The settings on record: in vivo, iv.
Data set [6] addresses T2, Beta-lactamase SHV-1 (Klebsiella pneumoniae) (UniProt P0AD64).
T2 sequence (whole entry): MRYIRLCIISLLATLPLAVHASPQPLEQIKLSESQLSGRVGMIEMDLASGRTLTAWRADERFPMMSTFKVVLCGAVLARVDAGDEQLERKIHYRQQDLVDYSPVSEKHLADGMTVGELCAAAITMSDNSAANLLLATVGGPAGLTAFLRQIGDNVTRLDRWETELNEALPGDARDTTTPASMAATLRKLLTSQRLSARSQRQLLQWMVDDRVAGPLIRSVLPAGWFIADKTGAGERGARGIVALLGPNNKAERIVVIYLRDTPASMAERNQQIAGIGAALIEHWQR
The data set can be described thus: Inhibition of Klebsiella pneumoniae KP1083 SHV-1 assessed as imipenem MIC at 4 ug/ml by broth microdilution method.

Data set [7] has as its target Beta lactamase TEM-1 (Klebsiella pneumoniae) (UniProt Q7B899). The data set can be described thus: Inhibition of Klebsiella pneumoniae KP1087 TEM-1 assessed as biapenem MIC at 4 ug/ml by broth microdilution method. A digest of the protocol:
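Carbapenem MIC by CLSI broth microdilution (M07-A9), carbapenem titrated with inhibitor held at fixed 4 μg/mL, against clinical serine-carbapenemase-producing strain KP1087 (KPC-2, CTX-M-15, SHV-11, TEM-1; double porin mutant).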

In data set [8] the test system is Klebsiella pneumoniae. The data set can be described thus: Inhibition of Klebsiella pneumoniae KP1087 SHV-11 assessed as biapenem MIC at 4 ug/ml by broth microdilution method. A digest of the protocol:
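CLSI broth microdilution (M07-A9) against clinical K. pneumoniae strain KP1087 (KPC-2, CTX-M-15, SHV-11, TEM-1); carbapenem MIC (μg/mL) read with the inhibitor held at a fixed 4 μg/mL, alongside carbapenem alone.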

A short description of data set [9]: Inhibition of elastase (unknown origin) using Suc-AAPA-pNA as substrate preincubated for 10 mins followed by substrate addition measured for 30 mins by spectrophotometric analysis. More on the design: species or system Homo sapiens. Put shortly: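 Elastase from a commercial source in 25 mM Tris-HCl, pH 8.0. Inhibitor at various concentrations was preincubated 10 min at 37 °C. Suc-AAPA-pNA (listed at 50 μM) was added and absorbance followed for 30 min. Rates were relative to untreated; IC50 is the concentration giving 50% inhibition.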

In data set [10] the target is Beta lactamase TEM-1 (Klebsiella pneumoniae) (UniProt Q7B899). Description: Inhibition of Klebsiella pneumoniae KP1083 TEM-1 assessed as biapenem MIC at 4 ug/ml by broth microdilution method. Put shortly: as §1
Data set [11] concerns Klebsiella pneumoniae. The data set can be described thus: Inhibition of Klebsiella pneumoniae KP1004 SHV-11 assessed as meropenem MIC at 4 ug/ml by broth microdilution method. Put shortly: as §1
Data set [12] is described as follows: Clearance in rat at 1000 mg/kg, iv administered as 0.5 hrs infusion by HPLC-MS method. The class given is ADME, organism-based. The settings on record: in vivo.
The test system of data set [13] is Klebsiella pneumoniae. The data set can be described thus: Inhibition of Klebsiella pneumoniae KP1004 KPC-2 assessed as ertapenem MIC at 4 ug/ml by broth microdilution method. A digest of the protocol: as §1
The subject of data set [14] is Mus musculus. The data set can be described thus: Toxicity in Swiss webster neutropenic mouse lung infection model up to 1000 mg/kg, administered every 2 hrs starting at 2 hrs. The class given is organism-based. To be noted: in vivo.
Data set [15] has as its system Enterobacter cloacae. The data set can be described thus: Inhibition of Enterobacter cloacae ECL1058 SHV-11 assessed as meropenem MIC at 4 ug/ml by broth microdilution method.
Data set [16] relates to Klebsiella pneumoniae. The data set can be described thus: In vivo inhibition of KPC in Klebsiella pneumoniae KP1074 in Swiss webster neutropenic mouse lung infection model assessed as meropenem deltalog10CFU in lung at 50 mg/kg, ip administered every 2 hrs starting at 2 hrs postinfection measured after 24 hrs. The class given is functional.
Data set [17] concerns the target Carbapenem-hydrolyzing beta-lactamase KPC (Klebsiella pneumoniae) (UniProt Q9F663). The data set can be described thus: Inhibition of Klebsiella pneumoniae KP1083 KPC-3 assessed as meropenem MIC at 4 ug/ml by broth microdilution method. A digest of the protocol:
as §1

Data set [18] can be described thus: Cmax in rat at 100 mg/kg, iv administered as 0.5 hrs infusion by HPLC-MS method. On the set-up: dose 100 mg/kg, route intravenous. The data set is classed as ADME, organism-based. The settings on record: in vivo.
Data set [19] concerns the target Tissue-type plasminogen activator (Homo sapiens, UniProt P00750). Description: Inhibition of tissue plasminogen activator (unknown origin) using GK-pNA as substrate preincubated for 10 mins followed by substrate addition measured for 30 mins by spectrophotometric analysis. A digest of the protocol:
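Tissue plasminogen activator (commercial) in 30 mM Tris-HCl, pH 8.5, 30 mM imidazole, 130 mM NaCl. Incubated with inhibitor at several concentrations for 10 min at 37 °C. GK-pNA (listed at 100 μM) was added and absorbance followed for 30 min. Rates were relative to a no-treatment control; IC50 is the concentration giving 50% inhibition.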

The subject of data set [20] is Klebsiella pneumoniae. The data set can be described thus: Inhibition of Klebsiella pneumoniae KP1004 SHV-11 assessed as biapenem MIC at 4 ug/ml by broth microdilution method. A digest of the protocol: as §1
For data set [21], the system named is Klebsiella pneumoniae. The data set can be described thus: Inhibition of Klebsiella pneumoniae KP1088 SHV-11 assessed as biapenem MIC at 4 ug/ml by broth microdilution method. Put shortly:
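CLSI broth microdilution (M07-A9, 2012) against the clinical K. pneumoniae isolate. Carbapenem MICs were read alone and with 9f held at a fixed 4 μg/mL.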

The nature of data set [22]: AUC (0 to infinity) in rat at 300 mg/kg, iv administered as 0.5 hrs infusion by HPLC-MS method. The class given is ADME, organism-based. On the set-up: dose 300 mg/kg, time infinity, route intravenous. To be noted: in vivo.

Chain of Beta lactamase TEM-1 (Klebsiella pneumoniae) (Q7B899 as listed by the source): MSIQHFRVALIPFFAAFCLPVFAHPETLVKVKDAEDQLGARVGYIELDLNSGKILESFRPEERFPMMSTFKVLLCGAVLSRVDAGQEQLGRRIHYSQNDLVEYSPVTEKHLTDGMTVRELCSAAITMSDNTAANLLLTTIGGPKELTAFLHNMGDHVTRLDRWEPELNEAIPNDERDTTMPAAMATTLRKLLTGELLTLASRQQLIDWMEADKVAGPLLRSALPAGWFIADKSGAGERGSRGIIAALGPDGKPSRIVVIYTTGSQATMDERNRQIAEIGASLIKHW
Chain of Carbapenem-hydrolyzing beta-lactamase KPC (Klebsiella pneumoniae) (Q9F663 whole entry): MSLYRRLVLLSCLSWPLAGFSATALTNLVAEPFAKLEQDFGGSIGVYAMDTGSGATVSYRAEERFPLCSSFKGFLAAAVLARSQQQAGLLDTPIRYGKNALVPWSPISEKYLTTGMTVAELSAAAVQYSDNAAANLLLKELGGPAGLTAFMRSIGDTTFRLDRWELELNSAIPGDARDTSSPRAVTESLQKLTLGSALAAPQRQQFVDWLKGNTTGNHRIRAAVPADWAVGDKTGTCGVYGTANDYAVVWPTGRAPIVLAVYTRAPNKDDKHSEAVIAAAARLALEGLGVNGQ
Chain of Tissue-type plasminogen activator (P00750 whole entry): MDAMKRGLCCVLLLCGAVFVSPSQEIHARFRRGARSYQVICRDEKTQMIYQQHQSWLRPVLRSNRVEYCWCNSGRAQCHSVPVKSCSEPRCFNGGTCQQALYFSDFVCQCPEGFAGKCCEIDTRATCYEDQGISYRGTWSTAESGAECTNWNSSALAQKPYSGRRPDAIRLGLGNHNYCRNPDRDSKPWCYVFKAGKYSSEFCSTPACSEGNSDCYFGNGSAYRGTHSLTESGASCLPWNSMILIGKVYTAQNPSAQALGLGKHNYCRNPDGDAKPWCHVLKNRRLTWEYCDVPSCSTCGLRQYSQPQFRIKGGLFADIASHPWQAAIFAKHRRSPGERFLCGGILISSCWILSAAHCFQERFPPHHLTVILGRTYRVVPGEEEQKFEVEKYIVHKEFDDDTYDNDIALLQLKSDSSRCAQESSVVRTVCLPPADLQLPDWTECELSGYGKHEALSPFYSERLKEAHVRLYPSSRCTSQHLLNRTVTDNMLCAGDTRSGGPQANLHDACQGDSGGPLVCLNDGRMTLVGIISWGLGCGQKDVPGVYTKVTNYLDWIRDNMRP

What is called Cmax is the peak of the concentration-time curve. One may read the IC50 as the midpoint of a concentration-inhibition curve. Read a low IC50 as higher potency. As usually defined, the clearance is the rate of elimination divided by the concentration. Low readings indicate a low capacity for elimination, high ones a high capacity for elimination. For orientation: AUC(0-inf) means the area under the concentration-time curve extrapolated to infinity. A higher AUC(0-inf) goes with high exposure. For `O=C(O)C[C@@H]1CC[C@H](NC(=O)Cc2cccs2)B(O)O1` [VABORBACTAM], the MIC in [1] was 0.25 µg/mL; in data set [2], 0.25 µg/mL; in [3], no more than 0.06 µg/mL; in data set [4] it was 4 µg/mL; in [6], 0.13 µg/mL; in data set [7], 0.25 µg/mL. In addition, the MIC in data set [8] is 0.25 µg/mL; in data set [10] it was less than 0.06 µg/mL; in data set [11] it was no more than 0.06 µg/mL; in [13], no more than 0.06 µg/mL; in data set [15], less than 0.06 µg/mL; in data set [17], less than 0.06 µg/mL. Besides, the MIC in data set [20] and in [21] was no more than 0.06 µg/mL throughout. The Cmax in data set [5] was 22 µg/mL; in [18], 231 µg/mL. The IC50 in data set [9] and in data set [19] was greater than 1000 µM in each case. In [12], the clearance is 16.2 mL/min/kg. Further, the Activity result in [14] was “Non-toxic”. For the same compound, the deltalog10CFU in data set [16] is -2.03. In addition, the AUC(0-inf) in [22] was 239 µg·h/mL.
